Test results taken from ChEMBL document CHEMBL1150763, “Discovery of imidazo[1,5-c]imidazol-3-ones: weakly basic, orally active factor Xa inhibitors” (J Med Chem, 2008).

Key:
Plasma [1] = test: Anticoagulant potency in human plasma assessed as concentration required to double the time to clot formation by PT assay; type: functional
How it was run: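 Human normal plasma mixed with compound dilutions in DMSO (1.5 µL into 48.5 µL), preincubated 4 min at 37 °C, clotting started with thromboplastin and timed on an automatic coagulometer. Prolongation relative to DMSO; concentration doubling clotting time derived by least-squares regression; mean of duplicates.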

Coagulation factor X = Coagulation factor X (Homo sapiens, UniProt P00742); test: Inhibition of human factor 10a
physchem = details: buffer, pH 7.4
Plasma [2] = test: Anticoagulant potency in mouse plasma assessed as concentration required to double the time to clot formation by PT assay; type: functional
CYP3A4 = CYP3A4 (Homo sapiens, UniProt P08684); test: Inhibition of CYP3A4 expressed in human B-lymphoblastoid cells at 10 uM; type: ADME, cell-based
How it was run: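 Recombinant CYP3A4 (10 nM, from CYP3A4-expressing human B-lymphoblastoid cells) incubated with 100 µM testosterone and 10 µM test compound for 30 min at 37 °C; 6β-hydroxytestosterone formation quantified by HPLC-UV.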

Plasma [3] = test: Anticoagulant activity in mouse plasma assessed as ratio of prothrombin time in drug to untreated control at 30 mg/kg, po; type: functional
How it was run: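 Male ICR mice (30-35 g), fasted >12 h, dosed orally at 30 mg/kg as suspension in 0.5% methylcellulose; vehicle controls. Citrated aortic blood drawn 1 h post-dose under pentobarbital anaesthesia, spun 1000g 10 min to platelet-poor plasma. PT on 50 µL plasma preincubated 4 min at 37 °C, started with thromboplastin; clotting time expressed relative to control group (n = 3).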

[4] = Basicity, pKa by titration method; type: physicochemical

Chain of Coagulation factor X (P00742 41-179 limits assumed): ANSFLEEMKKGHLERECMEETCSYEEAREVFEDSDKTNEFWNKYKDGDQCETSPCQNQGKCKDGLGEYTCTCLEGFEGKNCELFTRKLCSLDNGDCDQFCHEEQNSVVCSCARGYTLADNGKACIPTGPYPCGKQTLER
Chain of Coagulation factor X (P00742 235-488 limits assumed): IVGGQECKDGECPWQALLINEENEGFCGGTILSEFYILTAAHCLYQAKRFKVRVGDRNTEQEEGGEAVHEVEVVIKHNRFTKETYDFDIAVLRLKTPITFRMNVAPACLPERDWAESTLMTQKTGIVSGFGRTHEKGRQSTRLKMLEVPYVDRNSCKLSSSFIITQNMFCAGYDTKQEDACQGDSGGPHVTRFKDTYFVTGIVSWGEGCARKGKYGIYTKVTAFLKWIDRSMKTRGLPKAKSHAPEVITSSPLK
Chain of CYP3A4 (P08684 whole entry): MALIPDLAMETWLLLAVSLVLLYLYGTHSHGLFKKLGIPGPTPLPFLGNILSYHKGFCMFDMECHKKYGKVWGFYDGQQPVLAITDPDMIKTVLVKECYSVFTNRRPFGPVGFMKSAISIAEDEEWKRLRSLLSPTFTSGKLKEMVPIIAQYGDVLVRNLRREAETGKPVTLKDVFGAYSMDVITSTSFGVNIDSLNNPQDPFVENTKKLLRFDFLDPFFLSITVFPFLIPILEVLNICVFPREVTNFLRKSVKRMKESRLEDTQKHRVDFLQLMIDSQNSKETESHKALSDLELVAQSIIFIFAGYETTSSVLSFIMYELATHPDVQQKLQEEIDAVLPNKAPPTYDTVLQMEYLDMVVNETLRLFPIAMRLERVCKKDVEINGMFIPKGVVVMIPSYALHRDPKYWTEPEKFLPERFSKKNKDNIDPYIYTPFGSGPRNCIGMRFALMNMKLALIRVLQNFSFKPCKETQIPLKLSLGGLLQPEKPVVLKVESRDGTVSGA

SMILES | Activity (Plasma [1]) [µM] | IC50 (Coagulation factor X) [µM] | logD (physchem) | Activity (Plasma [2]) [µM] | inhibition at 10 µM (CYP3A4) [%] | Ratio (Plasma [3]) | pKa [4]
O=C(CCS(=O)(=O)c1ccc2cc(Cl)ccc2c1)N1CCC(n2ccnc2)CC1 | 7 | 1.4 | – | – | – | – | –
Cc1ncc2n1C(=O)N(N1CCN(C(=O)CCS(=O)(=O)c3ccc4cc(Cl)ccc4c3)CC1)C2 | 0.61 | 0.0069 | 2.1 | 0.9 | 38 | 2.8 | 5
Cc1ncc(C2CCN(C(=O)CCS(=O)(=O)c3ccc4cc(Cl)ccc4c3)CC2)n1C | 0.56 | – | – | 3.4 | 25 | – | 8.2
O=C(CCS(=O)(=O)c1ccc2cc(Cl)ccc2c1)N1CCC(c2cnc[nH]2)CC1 | 3 | 0.17 | 2 | – | – | – | 6.9
CCCc1nccn1C1CCN(C(=O)CCS(=O)(=O)c2ccc3cc(Cl)ccc3c2)CC1 | 2 | 0.23 | – | – | – | – | –
O=C(CCS(=O)(=O)c1ccc2cc(Cl)ccc2c1)N1CCC(c2ncc[nH]2)CC1 | >10 | 1.6 | – | – | – | – | –
